Screening data (PubChem BioAssay)
Rows were chosen to be rich in hits. Some 3.7% of all compounds tested hit in one or more screens of this group.
F508del corr – CFTR F508del correction in bronchial cells; CFBE cells, YFP halide quenching; stimulated with forskolin plus potentiator P3; % fluorescence drop versus neutral controls; activity (quench increase), % at 7.58 µM; actives 0.36% (n = 350,000); AID 720511;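 active means mean added fluorescence quench of at least 8% versus neutral control, with both replicates also reaching 8%; inconclusive means only one of the mean or replicate conditions met; inactive means mean below 8% and not both replicates reaching 8%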;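 further: cells transiently co-express mutant CFTR-F508del with the halide-sensitive YFP; corrector assay measuring rescue of mutant channel to the surface after 24 h compound exposure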
DENV2 CPE rescue – DENV2-induced cell death inhibition | DENV2-infected cells, cytopathic effect rescue, plate reader | CPE inhibition, % at 9.99 µM | actives 1.7% (n = 350,000) | AID 651640; in the data active means CPE inhibition above about 20%, passing the limit was not always enough; inconclusive means no clear call, values can overlap the other calls; tested in BHK-21 cells;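 further: 0% = median of neutral control wells and 100% = median of positive control wells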
ERAP1 inh – ERAP1 (human) enzyme inhibition | actives 0.15% (n = 340,000) | recombinant ERAP1, Leu-AMC fluorescence, 60 min | Q9NZ08 | inhibition, % at 10.7 µM;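 active means mean replicate inhibition of at least 30%, or all replicates individually reaching that 30% level; inactive means mean below 30% and not every replicate reaching it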;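 further: 0% = neutral control wells and 100% = L-leucinethiol positive control wells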
E-selectin induc – E-selectin induction on HUVECs; P16581; HUVEC E-selectin immunofluorescence imaging; normalized: neutral wells 0, TNF-alpha wells 100; activation, % at 7.58 µM; actives 0.37% (n = 260,000);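 active means mean E-selectin-positive cell signal at least 10% of the positive control, reached in at least 60% of replicates, without over 20% cell loss; inconclusive means no rule given, readout overlaps actives, possibly toxicity-flagged; inactive means the rest, including those meeting only one limit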
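Assay system: HUVEC primary endothelial cells. Input: 3,000 HUVEC seeded per well. Doses: one compound dose added by pin transfer. Read-out basis: % PE-positive cells. Benchmarks: TNF-alpha high, DMSO low. Detection: immunofluorescence imaging. Buffer or medium: EGM-2, gelatin.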
FGF22 binding – FGF22 (human) thermal shift binding; Q9HCT0; recombinant FGF22 thermal shift, SYPRO orange fluorescence; percent of sucrose octasulfate shift, DMSO zero; activity (Tm shift, normalised), % at 9.99 µM; actives 1.5% (n = 340,000); AID 651658;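 active means mean Tm shift, scaled 0 neutral to 100 positive control, at about 1.3% or above, every replicate too, limit read from the data; inconclusive means no clear call, values can overlap the other calls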
Target sequence (Q9HCT0 whole entry, looked up): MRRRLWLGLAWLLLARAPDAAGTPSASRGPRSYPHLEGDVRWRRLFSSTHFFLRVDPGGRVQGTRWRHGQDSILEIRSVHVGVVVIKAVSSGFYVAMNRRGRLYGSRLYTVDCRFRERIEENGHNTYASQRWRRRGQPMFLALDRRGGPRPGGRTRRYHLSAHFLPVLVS
* hit, by the source's call; ? = inconclusive; nt = no result shown; ! = not active in a repeat.

SMILES	F508del corr	DENV2 CPE rescue	ERAP1 inh	E-selectin induc	FGF22 binding
COc1cccc(/C=C/C(=O)c2ccc(NC3=NCCCS3)cc2)c1	0	8	12	nt	0
C[C@H]1CN([C@@H](C)CO)C(=O)Cc2cc(NC(=O)Nc3ccc(C(F)(F)F)cc3)ccc2O[C@@H]1CN(C)C(=O)Nc1ccc2c(c1)OCO2	2	-11	0	3	0
COc1ccc(C#Cc2ccc3c(c2)O[C@H](CN(C)C(=O)Nc2cccc(OC)c2)[C@H](C)CN([C@H](C)CO)S3(=O)=O)cc1	8.6*	-7	0	0	0
CCCN1[C@@H]2Cn3c(ccc(-c4ccccc4)c3=O)[C@H]1[C@@H](C(=O)NCCCN1CCOCC1)[C@@H]2CO	2	-1	0	0	0
CCOC(=O)c1c(C)[nH]c(C(=O)CN2C(=O)NC(C)(CC(C)C)C2=O)c1C (stereo not drawn)	0	nt	0	nt	44*
COc1ccc(CN(C)C[C@H]2Oc3ccc(NC(=O)Nc4ccc(F)cc4)cc3CC(=O)N([C@H](C)CO)C[C@H]2C)cc1	-1	2	-1	-4	0
C[C@@H]1CCCCO[C@@H](CN(C)CC2CCCCC2)[C@@H](C)CN([C@H](C)CO)C(=O)c2cc(NS(=O)(=O)c3ccc(Cl)cc3)ccc2O1	0	63*!	-8	nt	-1
CC1=C(SCc2ccccc2)C(=O)c2ccccc2C1=O	-2	2	6	-1	0
COc1ccc(Nc2ccc(S(=O)(=O)N3CCCCC3)cc2[N+](=O)[O-])cc1Cl	-3	41*	1	nt	0
CCC(=O)N1CC2(C1)[C@@H](c1ccc(-c3ccccc3C)cc1)[C@@H](CO)N2C(=O)CC	1	37*	2	0	nt
CCc1ccc(N(CC(=O)Nc2ccccc2C(=O)N2CCCC2)S(C)(=O)=O)cc1	-2	5	-6	0	0
COCC(=O)N(C)C[C@H]1Oc2cc(-c3ccc(C)cc3)ccc2S(=O)(=O)N([C@H](C)CO)C[C@@H]1C	-2	5	-1	0	0
N#C/C(=C\c1cccs1)C(=O)c1ccccc1Cl	-9	78*	6	0	0
O=C(c1ccccc1)c1sc(N2CCOCC2)nc1-c1ccccc1	-3	-9	0	nt	44*
CNC[C@H]1OCCCC[C@H](C)Oc2ccc(NS(=O)(=O)c3ccccc3)cc2C(=O)N([C@H](C)CO)C[C@@H]1C	-4	nt	nt	0	nt
O=C(NCCc1ccccc1)C1CCN(S(=O)(=O)N2CCOCC2)CC1	-3	-3	-2	nt	44*
Clc1cccc(Cl)c1CSc1nnc(-c2ccncc2)s1	-1	70*	nt	0	0
CCCCCOC(=O)Cn1c(=O)oc2ccccc21	-3	11	6	0	0
Cc1ccc(C(=O)NCC(=O)NCC(c2cccs2)N2CCOCC2)cc1C (stereo not drawn)	-2	93*	-3	nt	0
Cc1ccc(NC(=O)CO/N=C(\N)c2ccccc2)cc1C	-3	-17	0	0	43*
S=C(NCc1ccco1)N1CCC(c2nc3ccccc3o2)CC1	0	-1	1	60*	0
CN1/C(=C\C=N\O)C(C)(C)c2ccccc21	nt	5	-3	nt	0
COc1ccccc1NC(=O)Cc1ccc(-c2ccccc2)cc1	0	-4	-6	0	0
COCCNC(=O)[C@@H]1[C@@H](CO)[C@@H]2Cn3c(ccc(-c4ccc(OC)cc4)c3=O)[C@H]1N2C(=O)NC(C)C	0	-9	0	0	0
CO[C@@H]1CN(C)C(=O)c2cc(NC(=O)C3CC3)ccc2OC[C@H](C)NC[C@@H]1C	0	3	-5	0	0
SMILES	F508del corr	DENV2 CPE rescue	ERAP1 inh	E-selectin induc	FGF22 binding
C[C@H]1CN([C@@H](C)CO)C(=O)c2cccc(NC(=O)Nc3ccc(F)cc3)c2O[C@H]1CN(C)S(=O)(=O)c1ccccc1	-2	-3	0	0	0
C[C@H](CO)N1C[C@H](C)[C@@H](CN(C)C(=O)Nc2ccc(C(F)(F)F)cc2)OCCCC[C@H](C)Oc2ccc(NS(=O)(=O)c3cccs3)cc2C1=O	-4	94*	-3	0	0
CC(=O)Nc1cccc(C(=O)Nc2cccc(S(=O)(=O)NCc3ccco3)c2)c1	-4	12	2	-1	0
Oc1ccc(/C=N/NC(=S)Nc2cccnc2)cc1	-3	3	nt	5	1.5*
C[C@H](CO)N1C[C@H](C)[C@H](CN(C)S(C)(=O)=O)Oc2c(NC(=O)C3CC3)cccc2C1=O	2	-6	0	0	0
CCN(CC)C(=O)C(=O)c1cccn1-c1cccc(OC)c1C#N	-4	-8	-5	0	45*
C[C@H](CO)N1C[C@H](C)[C@@H](CN(C)S(C)(=O)=O)Oc2ccc(NS(=O)(=O)c3ccccc3)cc2CC1=O	1	70*	-1	1	0
Cc1ccc(S(=O)(=O)Nc2ccc3c(c2)C(=O)N([C@H](C)CO)C[C@@H](C)[C@H](CN(C)C(=O)NC2CCCCC2)O3)cc1	0	41*	3	5	0
COc1ccc2c3c([nH]c2c1)[C@H](CO)N(S(=O)(=O)c1cn(C)cn1)CC31CCN(Cc2ccccc2)CC1	-2	-4	nt	0	0
CCCNC(=O)N1CC2(C1)[C@@H](c1ccccc1)[C@H](CO)N2CC1CC1	1	?	-1	0	nt
CC1(NC(=O)c2ccccc2)CCN(CCc2cccs2)C1=O (stereo not drawn)	2	-17	1	0	0
C[C@@H]1CN([C@@H](C)CO)C(=O)c2cc(NS(=O)(=O)c3cn(C)cn3)ccc2O[C@H]1CN(C)C(=O)Nc1ccc(C(F)(F)F)cc1	-1	7	1	5	0
O=S(=O)(Oc1ccccc1)c1ccc(Cl)c(Cl)c1	-1	1	-1	0	0
CC(C)NC(=O)Nc1cccc2c1O[C@@H](CN(C)C(=O)Nc1ccc(F)cc1)[C@@H](C)CN([C@H](C)CO)C2=O	-2	22*	-2	0	0
CN1CC(COCc2ccccc2)Oc2ccccc2S1(=O)=O (stereo not drawn)	5	8	nt	0	0
